In ChEMBL document CHEMBL4396917, “Synthesis and biological evaluation of novel benzylidene-succinimide derivatives as noncytotoxic antiangiogenic inhibitors with anticolorectal cancer activity in vivo” (Eur J Med Chem, 2019):
Active and inactive are the calls of the source. No cut-off for these calls is given here.

Columns and labels:
HUVEC [1] = assay: Antiangiogenic activity in HUVEC assessed as inhibition of VEGF-induced capillary like tube formation at 1 uM preincubated with VEGF for 20 mins followed by compound addition measured after 6 hrs by matrigel based tube formation assay relative to control; assay type: functional; conditions: Homo sapiens
Summary of the method: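 Matrigel (100 μL) set 1 h at 37°C; 2×10⁴ HUVECs in M200 with 10% FBS added per well plus 10 ng/mL VEGF; compound added after 20 min; incubated 6 h at 37°C, then capillary-like structures photographed.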

HUVEC [2] = assay: Effect on total STAT3 expression in VEGF-induced HUVEC at 1 to 20 uM pre-incubated for 2 hrs followed by VEGF stimulation and measured after 15 mins by Western blot analysis; assay type: ADME, cell-based; conditions: human, 0.25 h
Summary of the method: (§1)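 HUVECs serum-starved overnight, pretreated with compound (methods: 1, 2.5, 5, 10 μM for 2 h; legend: 1, 5, 10, 20 μM for 1.5 h), then VEGF 50 ng/mL (methods: VEGF165, 15 min; legend: 30 min); lysates equalized by Bradford, ~20 μg protein resolved on gradient SDS-PAGE, immunoblotted, ECL detection.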

[3] = molecular target: Ribosomal protein S6 kinase beta-1 (Homo sapiens) (UniProt P23443); assay: Inhibition of P70S6K (unknown origin) at 10 uM using myelin basic protein as substrate in presence of [gamma-33P]-ATP by scintillation counting analysis relative to control
Chain of Ribosomal protein S6 kinase beta-1 (Homo sapiens) (P23443 whole entry, looked up): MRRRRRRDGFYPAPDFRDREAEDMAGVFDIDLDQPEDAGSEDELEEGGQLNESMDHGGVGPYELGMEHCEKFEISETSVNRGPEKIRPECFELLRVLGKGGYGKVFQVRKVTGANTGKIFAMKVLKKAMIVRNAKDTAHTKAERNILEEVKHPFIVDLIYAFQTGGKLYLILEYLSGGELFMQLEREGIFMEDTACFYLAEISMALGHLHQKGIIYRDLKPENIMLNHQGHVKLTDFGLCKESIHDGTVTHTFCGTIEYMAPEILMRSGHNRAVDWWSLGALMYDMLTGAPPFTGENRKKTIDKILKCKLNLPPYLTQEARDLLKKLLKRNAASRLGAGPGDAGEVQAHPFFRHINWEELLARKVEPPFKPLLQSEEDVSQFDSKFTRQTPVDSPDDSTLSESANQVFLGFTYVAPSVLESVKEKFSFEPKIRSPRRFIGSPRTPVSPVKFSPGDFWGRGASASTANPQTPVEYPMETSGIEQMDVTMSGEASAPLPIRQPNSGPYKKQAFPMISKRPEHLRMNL
Summary of the method: (§2)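 Radiometric kinase panel run by a contract lab. Kinase (5–10 mU) in 25 mM Tris pH 7.5, 0.02 mM EGTA, 0.66 mg/mL myelin basic protein, magnesium acetate and [γ-33P]-ATP (about 500 cpm/pmol). Started with Mg-ATP mix, 40 min at room temperature, stopped with 3% phosphoric acid. Spotted on P30 filters, washed in 75 mM phosphoric acid and methanol, scintillation counted. Mean ± SD of three independent experiments.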

HUVEC [4] = assay: Antiinvasive activity in HUVEC assessed as inhibition of VEGF-induced cell invasion after 6 hrs by crystal violet staining based transwell assay; assay type: functional; conditions: Homo sapiens
Summary of the method: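 Transwell: 1×10⁴ HUVECs in serum-free M200 in top chamber with vehicle or compound; bottom chamber M200 with 10% FBS; 6 h at 37°C; cells on membrane underside fixed in 4% paraformaldehyde, stained 0.1% crystal violet, imaged and counted.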

HT-29 [5] = assay: Inhibition of Akt/mTOR signalling in human HT-29 cells assessed as reduction in AKT phosphorylation at Ser473 residue incubated for 24 hrs by immunoblot analysis; assay type: cell-based
Summary of the method: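 HT29 cells were exposed to the indicated concentrations for 24 h. Cell lysates were then immunoblotted for the phosphorylated proteins.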

HT-29 [6] = assay: Antitumor activity against human HT-29 cells xenografted in mouse assessed as reduction in cell proliferation in tumor at 20 to 60 mg/kg, po administered every other day for 3 weeks and measured at 20 days post treatment by Ki-67 staining based assay; assay type: functional, organism-based
HT-29 [7] = assay: Antitumor activity against human HT-29 cells xenografted in mouse assessed as large areas of late apoptotic and necrotic cells in tumor at 20 to 60 mg/kg, po administered every other day for 3 weeks and measured at 20 days post treatment by H and E staining based assay; assay type: functional, organism-based
HT-29 [8] = assay: Induction of apoptosis in human HT-29 cells assessed as late apoptotic cells at 10 uM after 24 hrs by Annexin V-FITC/propidium iodide staining based flow cytometric analysis (reference value: 13.4%); assay type: cell-based; conditions: ht-29, 24 h
[9] = Toxicity in mouse xenografted with human HT-29 cells assessed as body weight at 20 to 60 mg/kg, po administered every other day for 3 weeks; assay type: organism-based; conditions: in vivo, 504 h
Summary of the method: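 HT29 cells implanted subcutaneously in the right flank of nude mice. At about 100 mm³, mice were randomized to vehicle (0.9% NaCl) or oral compound at 20, 40 and 60 mg/kg, with sunitinib at 40 mg/kg as reference. Body weight and tumor size recorded every other day.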

HCT-116 = assay: Cytotoxicity against human HCT116 cells assessed as reduction in cell growth after 72 hrs by MTT assay; assay type: cell-based; conditions: HCT-116, 72 h
Aorta = assay: Inhibition of VEGF-induced capillary sprouting in Sprague-Dawley rat aortic ring at 20 uM treated for every 3 days for 7 days measured on day 7 by inverted microscopy relative to control; assay type: functional
Summary of the method: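 Aortas from anesthetized Sprague-Dawley rats cut into 1-mm rings and embedded in Matrigel for 1 h at 37°C. Rings starved 1 day, then cultured in opti-MEM with 2.5% FBS and 30 ng/mL VEGF plus compound. Treatment renewed every 3 days for 7 days. Sprouting imaged on day 7 by inverted microscopy.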

HUVEC [10] = assay: Effect on total ERK expression in VEGF-induced HUVEC at 1 to 20 uM pre-incubated for 2 hrs followed by VEGF stimulation and measured after 15 mins by Western blot analysis; assay type: ADME, cell-based; conditions: human, 0.25 h; summary of the method: as §1
HT-29 [11] = assay: Downregulation of HIF1-alpha expression in human HT-29 cells after 24 hrs by immunoblot analysis; assay type: functional, cell-based
[12] = molecular target: Vascular endothelial growth factor receptor 2 (Homo sapiens) (UniProt P35968); assay: Inhibition of VEGFR2 (unknown origin) at 10 uM using myelin basic protein as substrate in presence of [gamma-33P]-ATP by scintillation counting analysis relative to control; summary of the method: as §2
Chain of Vascular endothelial growth factor receptor 2 (Homo sapiens) (P35968 whole entry): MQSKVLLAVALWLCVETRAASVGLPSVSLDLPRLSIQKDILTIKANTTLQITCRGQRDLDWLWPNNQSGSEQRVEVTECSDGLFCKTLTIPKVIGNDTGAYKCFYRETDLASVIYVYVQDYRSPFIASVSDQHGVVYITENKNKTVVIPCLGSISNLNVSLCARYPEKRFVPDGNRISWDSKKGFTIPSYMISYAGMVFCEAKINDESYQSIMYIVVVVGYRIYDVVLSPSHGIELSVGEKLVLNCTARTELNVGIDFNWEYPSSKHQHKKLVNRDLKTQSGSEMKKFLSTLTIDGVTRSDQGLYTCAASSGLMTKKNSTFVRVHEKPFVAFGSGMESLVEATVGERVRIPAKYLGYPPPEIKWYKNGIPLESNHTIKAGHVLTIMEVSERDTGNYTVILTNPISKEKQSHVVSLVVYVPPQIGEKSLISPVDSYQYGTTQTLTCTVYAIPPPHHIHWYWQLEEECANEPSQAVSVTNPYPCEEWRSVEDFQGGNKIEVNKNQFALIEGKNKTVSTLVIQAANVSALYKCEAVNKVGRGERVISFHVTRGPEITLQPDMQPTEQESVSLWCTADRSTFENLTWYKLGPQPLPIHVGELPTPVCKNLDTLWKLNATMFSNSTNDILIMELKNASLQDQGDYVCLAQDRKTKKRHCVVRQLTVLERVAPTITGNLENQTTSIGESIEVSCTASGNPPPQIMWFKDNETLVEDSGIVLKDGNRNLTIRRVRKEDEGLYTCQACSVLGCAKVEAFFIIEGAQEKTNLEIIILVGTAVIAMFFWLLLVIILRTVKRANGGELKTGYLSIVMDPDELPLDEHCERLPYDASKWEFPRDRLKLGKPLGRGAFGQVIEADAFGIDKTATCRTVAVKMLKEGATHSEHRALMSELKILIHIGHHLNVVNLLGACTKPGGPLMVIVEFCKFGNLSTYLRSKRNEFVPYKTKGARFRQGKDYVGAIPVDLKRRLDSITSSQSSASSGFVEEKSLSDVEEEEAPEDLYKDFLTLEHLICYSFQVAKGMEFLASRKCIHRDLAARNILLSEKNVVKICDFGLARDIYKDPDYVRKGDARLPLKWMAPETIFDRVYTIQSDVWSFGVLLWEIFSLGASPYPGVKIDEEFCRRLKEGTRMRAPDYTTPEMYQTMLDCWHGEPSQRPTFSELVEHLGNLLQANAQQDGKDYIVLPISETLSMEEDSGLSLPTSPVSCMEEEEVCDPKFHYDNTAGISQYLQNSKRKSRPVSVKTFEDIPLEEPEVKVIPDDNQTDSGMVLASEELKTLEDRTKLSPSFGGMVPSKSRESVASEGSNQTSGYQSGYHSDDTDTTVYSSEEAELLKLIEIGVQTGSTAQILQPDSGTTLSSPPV

HUVEC [13] = assay: Antiangiogenic activity against HUVEC assessed as inhibition of cell proliferation measured […] by MTT assay; assay type: functional, cell-based; conditions: Homo sapiens
HUVEC [14] = assay: Antiangiogenic activity against VEGF-induced HUVEC assessed as inhibition of cell proliferation preincubated for 30 mins followed by VEGF addition measured after 24 hrs by MTT assay; assay type: functional, cell-based; conditions: Homo sapiens
Summary of the method: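 HUVECs seeded 24 h, starved 16 h in M200 with 2% FBS, pretreated 30 min with compound at 0.1, 1, 10, 20 or 40 μM, then stimulated with VEGF (25 ng/mL) for 24 h; viability read by MTT; IC50 determined.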

[15] = Induction of apoptosis in VEGF-stimulated HUVEC assessed as viable cells at 20 uM after 24 hrs by Annexin V-FITC/propidium iodide staining based flow cytometric analysis (reference value: 69.6%); assay type: cell-based; conditions: human, read-out: Activity
Summary of the method: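 HUVECs plated at 5×10^5 per well and treated 24 h with 1, 5, 10 or 20 μM. Detached and adherent cells were pooled, washed in ice-cold PBS and resuspended in fresh medium. 1×10^5 cells were stained with annexin-V-FITC in annexin-V buffer for 20 min in the dark, then PI (50 μg/mL) was added. Read-out by flow cytometry.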

[16] = molecular target: Vascular endothelial growth factor receptor 2 (Homo sapiens) (UniProt P35968); assay: Inhibition of VEGFR2 in VEGF-stimulated HUVEC assessed as downregulation of AKT phosphorylation at Ser473 residue at 1 to 10 uM pre-incubated for 2 hrs followed by VEGF stimulation and measured after 15 mins by Western blot analysis; assay type: cell-based
Summary of the method: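 HUVECs serum-starved overnight, pretreated 2 h with 1, 2.5, 5 or 10 μM compound, then stimulated 15 min with 50 ng/mL VEGF165. Lysed in Tris/EDTA/Triton/deoxycholate/SDS buffer with phosphatase and protease inhibitors. Protein equalized by Bradford, about 20 μg resolved on gradient SDS-PAGE. Blots probed for phospho and total VEGFR2 (Tyr1175), ERK1/2 (Thr202/Tyr204) and AKT (Ser473) against actin, with HRP/ECL detection.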

For COc1ccc(NC(=O)c2cccc(/C=C3\CC(=O)N(c4ccc(C)cc4)C3=O)c2)cc1, the inhibition at 1 µM (HUVEC [1]) was 30%, the Activity (HUVEC [2]) was “Not Active” and the inhibition [3] was 50 to 70%. For the same compound, the inhibition (HUVEC [4]) was “Dose-dependent effect”, the inhibition (HT-29 [5]) was “Dose-dependent effect” and the inhibition (HT-29 [6]) was “Active”. The Activity (HT-29 [7]) was “Active”, the Activity (HT-29 [8]) was 19% and the Activity [9] was “Non-Toxic”. The IC50 (HCT-116) was > 100 µM, the inhibition at 20 µM (Aorta) was 95% and the Activity (HUVEC [10]) was “Not Active”. For the same compound, the inhibition (HT-29 [11]) was “Dose-dependent effect”, the inhibition [12] was 95.4% and the inhibition (HUVEC [13]) was “Dose-dependent effect”. For the same compound, the IC50 (HUVEC [13]; 0.5 h) was 26.6 µM, the IC50 (HUVEC [14]) was 8.56 µM and the viability at 24 h, 20 µM [15] was 74.5%. The inhibition [16] was “Active”.
